Assay results reported in the EternaBench riboswitch data.

Key:
[1] = tested on: MS2 coat protein; assay: apparent Kd, MS2 coat protein; higher = weaker binding; RNA-MaP array; tryptophan 2.4 mM where present
Outline: (§1)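 The apparent Kd is reported as the median of filtered per-cluster binding-curve fits. To get these curves, designs transcribed by stalled E. coli RNA polymerase on Illumina sequencing-chip clusters were titrated with SNAP-549-labelled MS2 coat protein from 0.7 or 1.5 nM, doubling to 3 µM. Titrations were run without and then with constant ligand in 100 mM Tris-HCl pH 7.5, 80 mM KCl, 4 mM MgCl2, BSA, DTT, yeast tRNA and Tween-20, and green signal was normalised to red-channel RNA signal and control-cluster median Fmax.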

[2] = tested on: MS2 coat protein; assay: apparent Kd, MS2 coat protein; higher = weaker binding; RNA-MaP array; theophylline 2 mM where present
Outline: as §1

[3] = designed as: ON switch for tryptophan, no ligand
[4] = ligand present: tryptophan, designed as: ON switch for tryptophan
[5] = designed as: OFF switch for tryptophan, no ligand
[6] = ligand present: tryptophan, designed as: OFF switch for tryptophan
[7] = designed as: ON switch for theophylline, no ligand
[8] = ligand present: theophylline, designed as: ON switch for theophylline
[9] = designed as: OFF switch for theophylline, no ligand
[10] = ligand present: theophylline, designed as: OFF switch for theophylline

Sequence: CCUCAAUCGUCGGCCGCCACUGGAUCAUGCGGAUACAUGAGGAUCACCCAUGUGGGUGUGGUACGCAGGACCGGGACAAGACCCG
- apparent Kd [1, 3]: 340 nM
- apparent Kd [1, 4]: 244 nM

Sequence: GGGUGGUAGGCGGCCGCCACUGAUUUUCAUAUAUAUAUAACAUGAGGAUCACCCAUGUAGAUAUGCAGGACCGGGCCUGUUGUUU
- apparent Kd [1, 3]: 36.5 nM
- apparent Kd [1, 4]: 30.4 nM

Sequence: GCUAGGUCAUCGGCCGCCACUAACGACGGUUCCAACAUGAGGAUCACCCAUGUGCCACAUGCGCAUAGGACCGGGAUGACCUAGC
- apparent Kd [1, 3]: 33 nM
- apparent Kd [1, 4]: 21 nM

Sequence: AGAUUCGACACGGCCGCCACUUGUGGUGGAUUAUCCAGUGUCGAACAUGAGGAUCACCCAUGUACAAGGACCGGGUGUUGAGUCU
- apparent Kd [1, 5]: 90.4 nM
- apparent Kd [1, 6]: 282 nM

Sequence: UUUAAAUAGACGGCCGCCACUGGAAUUAAUACAUGAGGAUCACCCAUGUAGAGAGAAUAAUAAUACAGGACCGGGUCUUCAUGAA
- apparent Kd [1, 3]: 31.4 nM
- apparent Kd [1, 4]: 12.5 nM

Sequence: UGCUAGUGAUCGGCCGCCACUGGCACCUUGAGGAUCCUGCUAAAGUACAUGAGGAUCACCCAUGUCAGGACCGGGAUCAUCAGUG
- apparent Kd [1, 5]: 10.4 nM
- apparent Kd [1, 6]: 10.5 nM

Sequence: CGACACAUGAGGAUCACCCAUGUAAUGACGCGAGGACCGGUACGGCCGCCACUCGCAUGCCAAUGAGCGCAUGCGGCCUGGGUAU
- apparent Kd [1, 5]: 18.1 nM
- apparent Kd [1, 6]: 14.5 nM

Sequence: UCGAAUGCGGCGGCCGCCACUCGCGGAUAACGAUAGCUUAACAUGAGGAUCACCCAUGUGUCAUGGAGGACCGGGCCCAUACCGU
- apparent Kd [1, 3]: 22.7 nM
- apparent Kd [1, 4]: 21.1 nM

Sequence: AGUUUAGACACGGCCGCCACUCGUGACAGAUUUAGCAGUGGUCAACAUGAGGAUCACCCAUGUCUGAGGACCGGGUGUUGAGUUU
- apparent Kd [1, 5]: 177 nM
- apparent Kd [1, 6]: 631 nM

Sequence: AAACAUGAGGAUCACCCAUGUAUACUUAGACGAGGACCGGUACGGCCGCCACUCGAACUUCAAGAUUUGGCGGAAAAUGUAUGUA
- apparent Kd [1, 5]: 11.3 nM
- apparent Kd [1, 6]: 12.9 nM

Sequence: GGAUUCAACUCGGCCGCCACUGGUGAUCCUAAUGUACAUGAGGAUCACCCAUGUACAUGAGAAUACAGGACCGGGAGAUAAGCAA
- apparent Kd [1, 3]: 19.4 nM
- apparent Kd [1, 4]: 13.9 nM

Sequence: CCUCAAUAGACGGCCGCCACUGAAACAUGCGGAUACAUGAGGAUCACCCAUGUGGGUGUGUUACGCAGGACCGGGUCAAGACCCG
- apparent Kd [1, 3]: 345 nM
- apparent Kd [1, 4]: 480 nM

Sequence: UAUAUAUAUCACUAACUGUUCUUGAGGUCUCGAGGACCGGUACGGCCGCCACUCGUGCCGCCUCACAUGAGGAUCACCCAUGUCC
- apparent Kd [1, 5]: 53.7 nM
- apparent Kd [1, 6]: 57 nM

Sequence: AGUGUUAUAACUGAUACCAGACCUUUGCUUAUACAUGAGGAUCACCCAUGUAAAAUGGCGGUCCCUUGGCAGCAGAGAAUACACA
- apparent Kd [2, 7]: 33.5 nM
- apparent Kd [2, 8]: 12.5 nM

Sequence: GAUGAACUAUUUGAUACCAGACUACAUGAGGAUCACCCAUGUGAGUUUAUACUUCAGUCAGUCCCUUGGCAGCAAAUAGUUUAUC
- apparent Kd [2, 9]: 44.9 nM
- apparent Kd [2, 10]: 99.3 nM

Sequence: GGCUAGUGCAUCGAUACCAGCUACAUGAGGAUCACCCAUGUAGGAAGGGUGGUACUCGAUAGCCCUUGGCAGCGAACACCUCCGG
- apparent Kd [2, 9]: 16.1 nM
- apparent Kd [2, 10]: 31.4 nM

Sequence: AAUAACAUGAGGAUCACCCAUGUAAAAGAUACCAGAGUGAUGAUCCUCCCUUGGCAGCUUAACGCUGAUUGAUUACAAUCAGCGA
- apparent Kd [2, 7]: 57.6 nM
- apparent Kd [2, 8]: 173 nM

Sequence: ACUUUGUCGGGUGAUACCAGCCUCGGCACAUCUCGUGCCGAACAUGAGGAUCACCCAUGUGGCCCUUGGCAGCACAUGACAAAUC
- apparent Kd [2, 7]: 341 nM
- apparent Kd [2, 8]: 59.5 nM

Sequence: CAGAACAUGAGGAUCACCCAUGUCAGGGAUACCAGCUCAGACAUGGGCCCUUGGCAGCUCUGUGGCUGACGAAAGUCAGCAUCUG
- apparent Kd [2, 7]: 60.8 nM
- apparent Kd [2, 8]: 185 nM

Sequence: AUUAUCAUGGUCAUAUAUAUUUCGUCAGAUACCAGACUAGAUAUAGUCCCUUGGCAGCUGUUACAUGAGGAUCACCCAUGUUAUA
- apparent Kd [2, 9]: 116 nM

Sequence: ACAUGAGGAUCACCCAUGUUCCUCAUUGAUACCAGUGAAUUUAGACGCCCUUGGCAGCGAGUUUAAGAAGAAGAAGUUUUUUUUU
- apparent Kd [2, 9]: 667 nM
- apparent Kd [2, 10]: 895 nM

Sequence: UCGUGAGUUUCGGAUACCAGUGUUGUCGAUACAUGAGGAUCACCCAUGUUAGAGGAUGUACACCCUUGGCAGCCGGCUGUGGCGG
- apparent Kd [2, 7]: 18.6 nM
- apparent Kd [2, 8]: 11.3 nM

Sequence: CAAACAUGAGGAUCACCCAUGUAAUCAGAUACCAGUGACGAAAGUCACCCUUGGCAGCUGAGUACAUAUUGGCAGAGGUGUUUGA
- apparent Kd [2, 9]: 67 nM
- apparent Kd [2, 10]: 75 nM

Sequence: GCACCAGGUACGGAUACCAGACUCUGCCGAUUGGGUGAACAUGAGGAUCACCCAUGUUAGGUCCCUUGGCAGCCGUACCUGGUGC
- apparent Kd [2, 9]: 28.3 nM
- apparent Kd [2, 10]: 487 nM

Sequence: ACAUGAAGAACAGCGGUGGGCGCGCUCGAUACCAGUACUUUGAUAUACCCUUGGCAGCGACAUGAGGAUCACCCAUGUGAGAUGA
- apparent Kd [2, 9]: 18.7 nM
- apparent Kd [2, 10]: 27.2 nM

Sequence: AUAAGUAAGUUUUCGUGUUUUAUUACAGAUACCAGACUAUACGUUGUCCCUUGGCAGCUGGAUUACAUGAGGAUCACCCAUGUUG
- apparent Kd [2, 9]: 24.5 nM
- apparent Kd [2, 10]: 54.3 nM
